EBNA-1 inhibitor: blocks EBNA-1 binding to DNA. EBNA-1 DNA binding, fluorescence polarization. inhibition, % at 14.8 µM. hit rate 0.34% among 300,000; in the data active = inhibition above about 28%
HCV NS3 hel inh: HCV NS3 helicase inhibition. NS3 helicase DNA unwinding, Cy5 molecular beacon fluorescence. inhibition, % at 10.9 µM. hit rate 0.56% among 290,000. AID 1800;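 active = inhibition above the mean of all tested compounds plus 3 SD, set per campaign, cut at about 35% in these data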;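 also: 0% = DMSO wells and 100% = thioflavine S control wells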
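Assay system – hepatitis C virus NS3 helicase domain fragment enzyme · Buffer or medium – MOPS pH 6.5, MgCl2, DTT, Tween20, BSA · Reagent – Cy5/quencher beacon DNA duplex and ATP to start · Compound – single 10.9 µM dose · Timing – 1 h at 25 °C · Technique – Cy5 beacon fluorescence read at start and 1 h · Measure – % inhibition of unwinding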
PABP FP inh: blocks human PABP binding to poly(A) RNA; P11940; fluorescence polarization; inhibition, % at 35 µM; hit rate 1% among 290,000;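 also: calls also rest on retests at 20 µM and on dose response follow-up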
Target sequence (P11940 whole entry, looked up): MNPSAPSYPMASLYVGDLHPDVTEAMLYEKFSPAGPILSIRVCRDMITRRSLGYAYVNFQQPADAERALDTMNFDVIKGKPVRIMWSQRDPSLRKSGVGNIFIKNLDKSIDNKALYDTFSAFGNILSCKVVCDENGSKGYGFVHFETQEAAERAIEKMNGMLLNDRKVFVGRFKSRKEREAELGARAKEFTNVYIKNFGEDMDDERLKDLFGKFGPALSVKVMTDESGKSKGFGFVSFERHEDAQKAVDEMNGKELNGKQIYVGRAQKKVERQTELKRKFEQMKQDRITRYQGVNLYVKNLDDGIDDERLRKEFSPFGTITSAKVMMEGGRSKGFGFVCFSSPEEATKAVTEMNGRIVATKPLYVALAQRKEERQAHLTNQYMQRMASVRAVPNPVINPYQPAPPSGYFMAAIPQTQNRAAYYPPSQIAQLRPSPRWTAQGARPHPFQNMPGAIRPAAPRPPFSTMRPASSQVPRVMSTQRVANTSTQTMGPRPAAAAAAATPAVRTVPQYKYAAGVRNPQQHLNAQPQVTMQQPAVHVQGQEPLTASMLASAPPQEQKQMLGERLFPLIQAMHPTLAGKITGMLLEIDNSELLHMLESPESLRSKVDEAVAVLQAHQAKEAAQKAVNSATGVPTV
eIF4H FP inh: inhibitors of RNA binding by human eIF4H; hit rate 0.94% among 290,000; eIF4H fluorescence polarization binding assay; AID 2012; inhibition, % at 35 µM; Q15056;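 also: calls also rest on retests at 20 µM and on dose response follow-up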
ZTA counter: counter-screen for EBNA-1 inhibitors: inhibitors of Epstein-Barr virus ZTA; ZTA-DNA binding, fluorescence polarization; AID 2234; P03206; inhibition, % at 11 µM; hit rate 0.15% among 320,000; in the data active = inhibition above about 33%
PABP1 MLLE inh: inhibitors of microRNA-mediated deadenylation, human PABP1 MLLE binding; P11940; GST-MLLE / FITC-PAM2 fluorescence polarization; inhibition, % at 20 µM; hit rate 0.36% among 360,000; AID 588489; in the data active = inhibition above about 35%, passing the limit was not always enough;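 also: plate controls were DMSO wells with GST-MLLE for no effect and wells lacking GST-MLLE protein for full effect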
Numbers without * were called inactive; u = inconclusive; x = not tested or not shown; + = active, no number. Only some compounds are listed: those with a hit (about 2.1% of all), similar ones and a draw of the others. Unless noted, no rule for the calls is given here.

SMILES	EBNA-1 inhibitor	HCV NS3 hel inh	PABP FP inh	eIF4H FP inh	ZTA counter	PABP1 MLLE inh
COc1cccc(-n2c(SCC(N)=O)nc3ccccc3c2=O)c1	3.5	0.9	4.8	58.2*	-13.6	-70.0
O=C(O)c1ccc(COc2ccccc2/C=C2/NC(=O)N(c3cccc(Cl)c3)C2=O)cc1	18.0	21.6	+	54.3*	3.4	-4.9
CS(=O)(=O)N1CCN(c2ccc([N+](=O)[O-])c(NCc3ccc(Cl)cc3)c2)CC1	6.7	1.0	122.4*	+	-14.6	-23.1
Cc1ccc(SCCC(=O)N/N=C/c2ccccc2O)cc1	8.2	-13.6	-4.9	-1.6	12.8	-2.1
CCc1ccc2[nH]c(=O)c(C(c3nnnn3Cc3ccco3)N3CCC(C)CC3)cc2c1 (stereo not given)	2.3	16.7	12.8	14.6	0.9	-14.9
O=[N+]([O-])c1ccc(OS(=O)(=O)Cc2ccccc2)cc1	-7.7	-1.4	70.3*	2.5*	-9.3	6.9
C#CCOC(=O)c1csc2nnsc12	-10.7	9.8	-5.8	-5.1	-5.6	-3.8
CC(C)Nc1ncnc2[nH]ncc12	x	x	x	x	x	11.4
CCOC(=O)c1c(S(=O)(=O)Nc2ccc(C)c(F)c2)c(C)n(C)c1C	10.0	-6.7	9.0	-1.6	4.0	17.5
COc1ccc(-c2cc(NC=O)c3ncc(-c4cccc(C(=O)NCCN(C)C)c4)n3c2)cc1	x	x	x	x	x	-30.6
O=C(/C=C/c1cccs1)c1cc(Cl)ccc1O	9.0	-4.7	3.1	-7.5	-4.4	16.4
CCC1C(=O)C(C)(C)C(=O)OC1c1ccc([N+](=O)[O-])cc1 (stereo not given)	-3.9	9.9	85.3*	109.5*	-13.3	7.4
Cc1ccc(C(=O)NCC(=O)Nc2cccc(C(F)(F)F)c2)cc1	0.7	-2.8	118.8	+	3.1	-11.3
CCOc1ccc2[nH]c(SCC(=O)OC)c([N+](=O)[O-])c2c1	-10.0	-10.1	30.0*	54.4*	4.5	53.9*
N#Cc1c(-c2ccco2)cc(-c2ccccn2)nc1N	4.6	14.8	62.7*	70.5*	7.7	-26.2
CCC1c2ccc(C)n2CCN1C(=O)Nc1ccc(F)cc1 (stereo not given)	6.4	5.1	108.9*	112.6*	-20.0	0.2
O=C(N/N=C/c1ccc(N2CCOCC2)cc1)c1ccccc1OCCOc1ccccc1	2.0	-2.3	+	104.3*	13.3	-31.5
O=C1CCNc2cc3ccccc3cc21	-14.8	9.3	74.7*	82.2*	-8.3	24.4
O=C(O)C1CCCCC1C(=O)Nc1nc(-c2ccc(Cl)s2)cs1 (stereo not given)	5.9	10.2	+	76.5*	-10.0	25.5
CN(c1ccccc1C(=O)NCc1ccco1)S(C)(=O)=O	-15.3	7.3	32.5*	55.0*	-4.9	10.9
COc1ccc(-n2nnnc2SCC(=O)NNC(=O)c2ccc([N+](=O)[O-])cc2)cc1	2.4	1.7	+	63.3*	-8.7	-61.4
CCOP(=O)(OCC)c1nc(-c2ccc(Cl)cc2Cl)oc1N1CCCCC1	-7.1	-15.5	-1.0	-12.7	-0.6	-1.2
O=c1cc[nH]c2c1ccc1c(=O)cc[nH]c12	-0.2	2.1	32.8	85.9*	5.7	3.6
COc1cc(C(=S)N2CCCCC2)ccc1OCC(=O)Nc1ccccc1Cl	-3.5	-4.7	5.1	-6.7	3.6	19.1
CC(C)(C)OC(=O)C(Cc1ccc(OC(C)(C)C)cc1)NC(=O)CNC(=O)CNC(=O)OCc1ccccc1 (stereo not given)	8.6	-26.8	115.3	+	4.1	10.8
SMILES	EBNA-1 inhibitor	HCV NS3 hel inh	PABP FP inh	eIF4H FP inh	ZTA counter	PABP1 MLLE inh
O=C1N/C(=C/c2ccco2)C(=O)N1Cc1ccccc1F	-2.7	21.6	+	95.6*	7.1	7.3
NC(=O)CSc1nc2scc(-c3ccco3)c2c(=O)n1-c1ccccc1	3.5	23.3	51.0*	66.6*	-18.5	-16.4
O=c1nc(Nc2ccccc2)oc2ccccc12	4.0	-0.9	-7.1	-4.7	7.8	-14.9
O=[N+]([O-])c1ccc(/C=C/C2=NN(c3ccccc3)C(c3ccco3)C2)cc1 (stereo not given)	7.6	7.1	-4.5	23.3	-4.8	-113.2
CCc1nccn1CCC(=O)N1CCc2c([nH]c3ccccc23)C1CC(C)C (stereo not given)	-9.5	-16.4	0.5	-3.3	2.2	3.6
Cc1ccc(C)n1-c1sccc1C(=O)O	x	24.5	118.8	107.3	x	45.5*
CC(OC(=O)C1CCCO1)C(=O)NC1CCCC1 (stereo not given)	6.0	-1.6	-3.9	-2.6	6.8	0.5
CCOC(=O)c1ccccc1NC(=O)c1ccc2nccnc2c1	4.8	-2.1	2.6	67.6*	3.0	-16.4
O=C(CSc1ncnc2[nH]ncc12)Nc1nc(-c2ccc(F)c(F)c2)cs1	7.6	4.8	-6.6	-9.3	-4.8	-2.3
O=C1CC(c2ccc(O)cc2)Oc2cc(O)ccc21 (stereo not given)	0.6	x	x	x	-2.6	-1.8
Nc1ccc(O)cc1C(=O)OCC(=O)C12CC3CC(CC(C3)C1)C2	7.5	21.4	51.7*	68.2*	-14.2	-23.0
O=C(O)c1ccc(CCCc2ccccc2)cc1	x	x	x	x	x	9.6
CCN1CCN(Cc2c(O)ccc3c2O/C(=C\C=C\c2ccccc2)C3=O)CC1	-9.7	36.2*	0.8	54.3	-0.9	-35.3
Cc1cc(O)cc(O)c1/C=N/NC(=O)c1ccc2c(c1)OCCO2	x	x	x	x	x	49.1*
CC(=O)c1ccc(NC(=S)Nc2ccc3[nH]c(=O)[nH]c3c2)cc1	3.8	7.6	-2.9	7.8	-2.2	25.7
Cc1ccccc1N1CC(=O)Nc2c(oc3nc(-c4ccccc4)cc(C)c23)C1=O	0.3	9.0	3.8	9.0	-6.0	2.1
C#CCOCCOCCOCCNc1nc(N2CCOCC2)nc(N2CCN(C(=O)CCCCCCCCCCNC(=O)[C@H](CO)n3cc(CCCCCN)nn3)CC2)n1	16.1	x	x	x	23.8	-1.6
COc1ccc(OC)c(NC(=O)N2CCCC(C)C2)c1 (stereo not given)	13.7	-0.4	7.6	6.2	3.5	3.1
C=CCn1c(N)c(C(=O)OCC)sc1=S	0.4	-4.7	-6.2	-12.7	-6.3	48.5*
O=C(NCCc1ccccc1)C(=O)c1cn(CC(=O)N2CCCC2)c2ccccc12	3.8	-16.2	10.0	-7.2	-11.6	1.2
COC(=O)c1ccc(N2NC(=O)/C(=C/c3ccc(-c4ccc(Cl)c(C(=O)O)c4)o3)C2=O)cc1	x	9.1	63.1*	71.2*	x	-13.8
O=C1c2nc3cc(-c4ccco4)[nH]n3c(=O)c2CN1C1CCCCC1	-11.7	17.8	65.1*	50.0*	-12.7	12.3
